Assay results published in publication PMC7115674 (Peptides, 2008).
Entries after “also recorded” stand apart in the source; their conditions may differ. Like-named read-outs stand apart in the source and are kept apart here.

Assays:
[1] = tested on: mouse splenocytes; settings: toward mouse splenocytes; cited from earlier work
[2] = tested on: tumor cells; settings: in words; cited from earlier work
[3] = tested on: Mycosphaerella arachidicola; settings: in words; cited from earlier work
[4] = tested on: fungal species; settings: in words; cited from earlier work
[5] = tested on: breast cancer MCF-7 cell line; settings: read-out: IC50, antiproliferative activity; cited from earlier work
[6] = tested on: severe acute respiratory syndrome (SARS) coronavious (CoV) protease; settings: cited from earlier work
[7] = tested on: hepatoma HepG2 cell line; settings: read-out: IC50, antiproliferative activity; cited from earlier work
[8] = tested on: Fusarium oxysporum; settings: in words; cited from earlier work
[9] = tested on: HIV-1 integrase; settings: cited from earlier work
[10] = tested on: a Helminthosporium species; settings: in words; cited from earlier work
[11] = tested on: HIV-1 reverse transcriptase; settings: cited from earlier work
[12] = tested on: trypsin; settings: in words; cited from earlier work
[13] = tested on: trypsin; experiment: Trypsin-inhibitory activity; type: biochemical
[14] = tested on: mouse splenocytes; experiment: Mitogenic activity; type: cell-based; settings: data not shown; Con A positive control
[15] = tested on: Mycosphaerella arachidicola; experiment: Antifungal activity, mycelial growth inhibition, Mycosphaerella arachidicola; type: cell-based
Method in brief: (§1)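 Four doses of test peptide were mixed separately into potato dextrose agar at 45 °C and poured into small plates. Each plate then received an equal amount of mycelia, with a buffer-only control. After 72 h at 23 °C, colony area was measured. % inhibition = reduction in colony area relative to the control. IC50 was read from the % reduction versus concentration plot at 50% reduction.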

[16] = tested on: a Helminthosporium species; experiment: Antifungal activity, a Helminthosporium species; type: cell-based; settings: in words
Method in brief: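 Mycelial disk-diffusion assay on potato dextrose agar. After the colony developed, sterile paper disks (0.625 cm) were placed 1 cm from the colony rim. Each disk received test peptide (60 μg or 300 μg) in 20 mM PBS, pH 6.0, and buffer served as the control. Plates were incubated at 23 °C for 72 h and scored for crescents of inhibition around the disks.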

[17] = tested on: severe acute respiratory syndrome (SARS) coronavious (CoV) protease; type: biochemical
[18] = tested on: HIV-1 reverse transcriptase; experiment: HIV-1 reverse transcriptase inhibitory activity; type: biochemical; settings: in words
[19] = tested on: Helminthosporium maydis; experiment: Antifungal activity, mycelial growth inhibition, Helminthosporium maydis; type: cell-based; settings: read-out: IC50 of antifungal activity; potato dextrose agar, 23 °C, 72 h; 50% reduction in area of mycelial colony
Method in brief: as §1

[20] = tested on: Valsa mali; experiment: Antifungal activity, mycelial growth inhibition, Valsa mali; type: cell-based; settings: read-out: IC50 of antifungal activity; potato dextrose agar, 23 °C, 72 h; 50% reduction in area of mycelial colony
Method in brief: as §1

[21] = Thermal and pH stability of antifungal activity; type: physicochemical; settings: for thermostability: antifungal activity after thermal pretreatment
Method in brief: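 Test peptide was pretreated at 0–100 °C for 10 min or at pH 0–3 and 10–14 for 30 min. Ions were also tested. Residual antifungal activity was then measured by the paper-disk assay on potato dextrose agar (2 μg peptide per disk, buffer control disk, 23 °C, 72 h), scoring inhibition crescents.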

[22] = tested on: tumor cells; experiment: Antiproliferative activity on tumor cells, line not specified; type: cell-based; settings: in words
Method in brief: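 MCF-7 breast cancer and HepG2 hepatoma cells were suspended in RPMI at 2 × 10^4 cells/ml, seeded and incubated for 24 h. Graded concentrations of test peptide in complete RPMI were added for 72 h. MTT (5 mg/ml stock in PBS) was added for 4 h, plates were centrifuged, formazan was dissolved in DMSO and absorbance read at 590 nm.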

[23] = tested on: HIV-1 integrase; experiment: HIV-1 integrase inhibition; type: biochemical; settings: data not shown
[24] = tested on: Fusarium oxysporum; experiment: Antifungal activity, mycelial growth inhibition, Fusarium oxysporum; type: cell-based
Method in brief: as §1

[25] = tested on: fungal species; experiment: Antifungal activity, fungal species in general or not specified; type: cell-based; settings: for antifungal activity: in words
[26] = read-out: IC50 of antifungal activity, potato dextrose agar, 23 °C, 72 h, 50% reduction in area of mycelial colony

ALSCGTVSGNLAACAGYV [B. campestris antifungal peptide]
mitogenic activity [1]: devoid of mitogenic activity toward mouse splenocytes | antiproliferative activity toward tumor cells [2]: antiproliferative activity toward tumor cells | antifungal activity toward M. arachidicola [3]: antifungal activity toward F. oxysporum, M. arachidicola | antifungal activity [4]: with antifungal activity | IC50 [5]: 1600 nM | SARS proteinase inhibitory activity [6]: Neither kale nor B. campestris antifungal peptide demonstrated HIV-1 integrase inhibitory and SARS proteinase inhibitory activities | IC50 [7]: 5800 nM | antifungal activity toward F. oxysporum [8]: antifungal activity toward F. oxysporum | HIV-1 integrase inhibitory activity [9]: Neither kale nor B. campestris antifungal peptide demonstrated HIV-1 integrase inhibitory | antifungal activity toward a Helminthosporium species [10]: antifungal activity toward F. oxysporum, M. arachidicola and a Helminthosporium species | HIV-1 reverse transcriptase inhibitory activity ([11]; in words): HIV-1 reverse transcriptase inhibitory activity | IC50 ([11]; read-out: IC50, HIV-1 reverse transcriptase inhibitory activity): 4000 nM

SECLKEYGGDVGFGFCAPRIYPSFCVQRC [Brassica napus trypsin inhibitor]
trypsin inhibitory activity [12]: manifest trypsin inhibitory activity

PEGPFQGPKATKPGDLAXQTWGGWXGQTPKY [kale antifungal peptide]
trypsin inhibitory activity toward BAEE ([13]; BAEE as substrate, tested up to 50 μM, detailed data not shown): lacked trypsin inhibitory activity | trypsin inhibitory activity toward casein ([13]; casein as substrate, tested up to 10 μM, detailed data not shown): lacked trypsin inhibitory activity | trypsin inhibitory activity ([13]; substrate not specified, in words): did not exhibit trypsin inhibitory activity | mitogenic activity [14]: devoid of mitogenic activity | antifungal activity toward M. arachidicola ([15]; in words): antifungal activity toward F. oxysporum, M. arachidicola | IC50 [15, 26]: 2400 nM | antifungal activity toward a Helminthosporium species [16]: antifungal activity toward F. oxysporum, M. arachidicola and a Helminthosporium species | SARS proteinase inhibitory activity [17]: devoid of | HIV-1 reverse transcriptase inhibitory activity [18]: HIV-1 reverse transcriptase inhibitory activity; also recorded: potent antiproliferative and HIV-1 reverse transcriptase inhibitory activities | IC50 [19]: 2100 nM | IC50 [20]: 150 nM | pH stability ([21]; antifungal activity after pH pretreatment, in words): remarkable thermostability and pH stability | thermostability ([21]; in words): remarkable thermostability | thermostability ([21]; in words, listed as antifungal peptide): pronounced thermostability | acid pH range after which antifungal activity was retained ([21]; pH, pretreatment 30 min, tested pH 0–3, paper disk assay, 2 μg peptide per disk): 2–3 | antiproliferative activity [22]: demonstrated antiproliferative activity; also recorded: antiproliferative activity toward tumor cells; also recorded: potent antiproliferative | HIV-1 integrase inhibitory activity [23]: devoid of | antifungal activity toward F. oxysporum ([24]; in words): antifungal activity toward F. oxysporum | IC50 [24, 26]: 4300 nM | antifungal potency compared with other antifungal proteins ([25]; compared with antifungal proteins of refs 31, 32, 40): more potent than that of the antifungal proteins | antifungal activity [25]: broad spectrum of antifungal activity; also recorded: exhibit antifungal activity | antifungal activity ([25]; listed as antifungal peptide): stable and broad-spectrum antifungal activity
